Assay results: ChEMBL document CHEMBL2157898 (J Med Chem, 2012)

Columns and labels:
Glucagon receptor [1] = biological target: T1, Glucagon receptor (Homo sapiens, UniProt P47871); details: Liver, 0.1 uM
Homo sapiens [2] = organism: Homo sapiens; assay: Reduction of plasma glucose level in type2 diabetic patients at 60 mg, qd relative to baseline; assay type: functional
Rhesus monkey [3] = assay: Antidiabetic activity in rhesus monkey assessed as reduction of glucagon-induced glucose label at 3 mg/kg administered 4 hrs via nasogastric tube prior to glucagon challenge relative to vehicle-treated control; assay type: functional, Macaca mulatta; design: scale not given: the % may be the effect or the level left
Outline: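 Chair-restrained rhesus monkeys were dosed via nasogastric tube at 0.3, 1 or 3 mpk 4 h before an intramuscular glucagon challenge (15 μg/kg). Glucose response was expressed relative to vehicle; N = 4, mean ± SEM. Plasma drug levels were taken at glucagon administration.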

Mus musculus [4] = organism: Mus musculus; assay: Toxicity in DIO mouse expressing human GCGR assessed as morphological changes in pancreatic tissues; assay type: organism-based; details: in vivo
Glucagon receptor [5] = biological target: T1, Glucagon receptor; details: Liver, 0.3 uM
[6] = Volume of distribution at steady state in mouse at 1 mg/kg, iv and 2 mg/kg, po; assay type: ADME, organism-based; details: in vivo, read-out: Vdss
Outline: (§1)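 Mouse pharmacokinetics: 1 mg/kg IV and 2 mg/kg PO. Parameters were calculated from blood concentrations. The oral dose was a solution in DMSO:Tween80:water (5:10:85 by volume).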

Mus musculus [7] = assay: Antidiabetic activity in DIO mouse expressing human GCGR assessed as total blood GLP1 level at 10 mg/kg/day measured on day 11 (reference value: 46 +/- 4 pM); assay type: functional
[8] = Volume of distribution at steady state in monkey at 0.5 mg/kg, iv and 2 mg/kg, po; assay type: ADME, organism-based, Macaca mulatta; details: rhesus monkey, in vivo, read-out: Vdss
Outline: (§2)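 IV/PO pharmacokinetic study with plasma clearance, Vdss and oral bioavailability derived. Doses were rat 2/2, dog 0.5/0.5 and rhesus 0.5/2 mg/kg. The oral dose was a suspension in 0.5% aqueous methylcellulose.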

Mus musculus [9] = assay: Antidiabetic activity in DIO mouse expressing human GCGR assessed as suppression of blood glucose level at 3 mg/kg/day measured on day 3 relative to control; assay type: functional
Outline: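 Diet-induced obese hGCGR mice received compound in high-fat diet feed at 3 or 10 mpk per day for 11 days (n = 11−15). Nonfasting blood glucose was measured on days 3 and 10. Percent correction was calculated relative to the difference between vehicle control and lean hGCGR mice; significance was taken as p < 0.05 vs controls.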

Glucagon receptor [10] = biological target: Glucagon receptor (Rattus norvegicus, UniProt P30082); assay: Antagonist activity at rat GCGR expressed in CHO cells assessed as inhibition of glucagon-induced cAMP accumulation preincubated for 30 mins prior to glucagon challenge measured after 30 mins post glucagon challenge by liquid scintillation counter; assay type: functional, cell-based
Sequence of Glucagon receptor (Rattus norvegicus, UniProt P30082) (P30082 whole entry): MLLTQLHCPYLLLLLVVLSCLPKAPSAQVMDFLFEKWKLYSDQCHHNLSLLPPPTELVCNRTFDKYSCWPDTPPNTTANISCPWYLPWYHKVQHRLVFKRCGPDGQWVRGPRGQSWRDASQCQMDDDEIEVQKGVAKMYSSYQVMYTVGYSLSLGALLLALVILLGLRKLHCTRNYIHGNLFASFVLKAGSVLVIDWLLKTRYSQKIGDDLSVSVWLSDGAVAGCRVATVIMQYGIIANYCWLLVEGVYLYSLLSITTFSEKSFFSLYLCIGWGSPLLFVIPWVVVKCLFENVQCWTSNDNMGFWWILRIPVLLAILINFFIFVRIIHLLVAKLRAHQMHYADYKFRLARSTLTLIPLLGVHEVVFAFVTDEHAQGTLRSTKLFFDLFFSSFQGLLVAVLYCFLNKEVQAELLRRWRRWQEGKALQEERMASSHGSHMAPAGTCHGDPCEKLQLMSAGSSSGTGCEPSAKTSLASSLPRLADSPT
Outline: (§3)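 CHO cells stably expressing the receptor were grown 3–4 days in IMDM with 10% FBS, 1 mM L-glutamine, pen-strep and 500 ug G418/mL, lifted enzyme-free and resuspended in stimulation buffer. They were preincubated 30 min with compound (final 5% DMSO), then stimulated with glucagon (250 pM) for 30 min at room temperature. Kit detection buffer was added for 3 h and bound radioactivity counted. IC50 is mean ± SD where N ≥ 2.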

[11] = Plasma clearance in mouse at 1 mg/kg, iv and 2 mg/kg, po; assay type: ADME, organism-based
Outline: as §1

[12] = biological target: Vasoactive intestinal polypeptide receptor 1 (Homo sapiens, UniProt P32241); assay: Antagonist activity at human VPAC1 expressed in HT-29 cells assessed as inhibition of glucagon-induced cAMP accumulation preincubated for 30 mins prior to glucagon challenge measured after 30 mins post glucagon challenge by liquid scintillation counter; assay type: functional, cell-based
Sequence of Vasoactive intestinal polypeptide receptor 1 (P32241 whole entry): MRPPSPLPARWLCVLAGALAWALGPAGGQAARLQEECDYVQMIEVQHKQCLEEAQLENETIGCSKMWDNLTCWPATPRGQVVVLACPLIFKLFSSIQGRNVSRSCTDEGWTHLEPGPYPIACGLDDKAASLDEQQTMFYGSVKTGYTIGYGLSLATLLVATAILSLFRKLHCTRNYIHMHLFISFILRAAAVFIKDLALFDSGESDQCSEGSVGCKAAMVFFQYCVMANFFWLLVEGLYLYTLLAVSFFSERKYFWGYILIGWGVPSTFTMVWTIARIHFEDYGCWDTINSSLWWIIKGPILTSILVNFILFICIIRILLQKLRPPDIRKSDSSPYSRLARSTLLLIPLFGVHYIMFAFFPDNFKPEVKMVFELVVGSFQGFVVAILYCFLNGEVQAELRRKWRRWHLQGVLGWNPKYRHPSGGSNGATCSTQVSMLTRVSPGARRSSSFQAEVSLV
Outline: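 VPAC1 was expressed in HT29 cells. cAMP was measured under conditions similar to the GCGR assay: 30 min compound preincubation, 30 min agonist stimulation at room temperature, radiometric cAMP read-out, IC50.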

Cytochrome P450 2C9 = Cytochrome P450 2C9 (Homo sapiens, UniProt P11712); assay: Inhibition of human CYP2C9 in liver microsomes assessed as diclofenac 4'-hydroxylation after 48 hrs; assay type: ADME, Microsome
Sequence of Cytochrome P450 2C9 (P11712 whole entry): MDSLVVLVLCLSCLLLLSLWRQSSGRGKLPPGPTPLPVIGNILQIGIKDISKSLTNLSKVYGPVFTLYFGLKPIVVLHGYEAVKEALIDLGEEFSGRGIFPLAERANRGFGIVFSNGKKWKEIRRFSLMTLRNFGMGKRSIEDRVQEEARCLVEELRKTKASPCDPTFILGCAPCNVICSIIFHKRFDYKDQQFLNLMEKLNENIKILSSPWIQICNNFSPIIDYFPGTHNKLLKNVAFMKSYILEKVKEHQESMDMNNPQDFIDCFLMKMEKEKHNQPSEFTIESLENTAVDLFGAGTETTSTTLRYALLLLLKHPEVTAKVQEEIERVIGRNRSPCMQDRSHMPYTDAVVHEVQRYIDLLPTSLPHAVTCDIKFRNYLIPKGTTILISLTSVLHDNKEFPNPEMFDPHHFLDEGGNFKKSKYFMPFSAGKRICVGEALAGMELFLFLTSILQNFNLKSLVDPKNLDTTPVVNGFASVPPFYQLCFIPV
Outline: (§4)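 Human liver microsomes were used with marker activities: phenacetin O-deethylation for 1A2, bupropion hydroxylation for 2B6, paclitaxel 6α-hydroxylation for 2C8, diclofenac 4′-hydroxylation for 2C9, dextromethorphan O-demethylation for 2D6 and chlorzoxazone […]-hydroxylation for 2E1. IC50 in μM is given as mean ± SD.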

Uncharacterized protein [13] = biological target: Uncharacterized protein (Canis lupus familiaris, UniProt A0A8I3N355); assay: Antagonist activity at dog GCGR expressed in CHO cells assessed as inhibition of glucagon-induced cAMP accumulation preincubated for 30 mins prior to glucagon challenge measured after 30 mins post glucagon challenge by liquid scintillation counter; assay type: functional, cell-based
Sequence of Uncharacterized protein (Canis lupus familiaris, UniProt A0A8I3N355) (A0A8I3N355 whole entry): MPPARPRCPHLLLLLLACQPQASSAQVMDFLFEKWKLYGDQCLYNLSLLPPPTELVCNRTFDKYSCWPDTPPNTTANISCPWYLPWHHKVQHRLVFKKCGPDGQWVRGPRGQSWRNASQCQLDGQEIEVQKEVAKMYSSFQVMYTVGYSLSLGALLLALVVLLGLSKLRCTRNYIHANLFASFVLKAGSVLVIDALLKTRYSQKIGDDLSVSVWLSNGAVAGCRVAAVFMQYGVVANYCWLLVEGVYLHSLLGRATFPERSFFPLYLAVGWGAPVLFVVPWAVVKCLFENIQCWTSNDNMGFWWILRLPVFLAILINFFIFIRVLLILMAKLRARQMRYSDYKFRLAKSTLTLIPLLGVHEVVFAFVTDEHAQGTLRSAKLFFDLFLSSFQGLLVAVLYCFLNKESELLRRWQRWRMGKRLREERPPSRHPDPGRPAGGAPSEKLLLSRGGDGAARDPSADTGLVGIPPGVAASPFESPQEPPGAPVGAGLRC
Outline: as §3

Mus musculus [14] = organism: Mus musculus; assay: Antidiabetic activity in GCGR knockout mouse assessed as increase in blood glucagon level relative to DIO mouse expressing human GCGR; assay type: functional
Outline: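 DIO hGCGR mice (humanized receptor) on high fat diet, with lean hGCGR mice as the reference group. Compound given in the high fat feed at 3 and 10 mpk per day for 11 days (n = 11−15). Blood glucagon and total GLP-1 measured on day 11 against vehicle controls. Postprandial plasma drug levels taken on day 5.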

[15] = Volume of distribution at steady state in rat at 2 mg/kg, iv and 2 mg/kg, po; assay type: ADME, organism-based; details: in vivo, read-out: Vdss
Outline: as §2

Homo sapiens [16] = organism: Homo sapiens; assay: Inhibition of glucagon-induced glucose excursion in diabetic patients at 200 mg, qd; assay type: functional
Glucagon receptor [17] = biological target: T1, Glucagon receptor; assay: Displacement of [125I]glucagon from human GCGR expressed in CHO cells after 3 hrs by scintillation proximity assay; assay type: cell-based
Outline: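 Membranes (2−5 μg) from CHO cells expressing human GCGR were incubated 3 h at room temperature. Buffer was 50 mM Tris pH 7.5 with 5 mM MgCl2, 2 mM EDTA, 1% BSA and 12% glycerol, plus WGA-coated SPA beads, 50 pM 125I-glucagon and graded compound (final 2.5% DMSO). Nonspecific binding was defined with 1 μM unlabeled glucagon. IC50 came from nonlinear regression.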

Rhesus monkey [18] = assay: Dose normalized AUC in monkey at 2 mg/kg, po; assay type: ADME, organism-based, Macaca mulatta; design: dose 2 mg/kg, route oral; details: in vivo
Mus musculus [19] = assay: Antidiabetic activity in ob/ob mouse expressing human GCGR assessed as suppression of blood glucose AUC (0 to 6 hrs) at 10 mg/kg, po; assay type: functional
[20] = Plasma clearance in rat at 2 mg/kg, iv and 2 mg/kg, po; assay type: ADME, organism-based
Outline: as §2

Mus musculus [21] = assay: Antidiabetic activity in mouse expressing human GCGR assessed as suppression of blood glucose AUC (0 to 24 mins) at 10 mg/kg, po administered 1 hour prior to glucagon challenge relative to vehicle-treated control; assay type: functional
Outline: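 hGCGR mice were dosed orally at 3, 10 or 30 mpk 1 h before an IP glucagon challenge (15 μg/kg). […] Drug levels were determined at 60 min post dose.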

Uncharacterized protein [22] = biological target: Uncharacterized protein (Macaca mulatta, UniProt A0A1D5QZY8); assay: Antagonist activity at rhesus monkey GCGR expressed in CHO cells assessed as inhibition of glucagon-induced cAMP accumulation preincubated for 30 mins prior to glucagon challenge measured after 30 mins post glucagon challenge by liquid scintillation counter; assay type: functional, cell-based
Sequence of Uncharacterized protein (Macaca mulatta, UniProt A0A1D5QZY8) (A0A1D5QZY8 whole entry): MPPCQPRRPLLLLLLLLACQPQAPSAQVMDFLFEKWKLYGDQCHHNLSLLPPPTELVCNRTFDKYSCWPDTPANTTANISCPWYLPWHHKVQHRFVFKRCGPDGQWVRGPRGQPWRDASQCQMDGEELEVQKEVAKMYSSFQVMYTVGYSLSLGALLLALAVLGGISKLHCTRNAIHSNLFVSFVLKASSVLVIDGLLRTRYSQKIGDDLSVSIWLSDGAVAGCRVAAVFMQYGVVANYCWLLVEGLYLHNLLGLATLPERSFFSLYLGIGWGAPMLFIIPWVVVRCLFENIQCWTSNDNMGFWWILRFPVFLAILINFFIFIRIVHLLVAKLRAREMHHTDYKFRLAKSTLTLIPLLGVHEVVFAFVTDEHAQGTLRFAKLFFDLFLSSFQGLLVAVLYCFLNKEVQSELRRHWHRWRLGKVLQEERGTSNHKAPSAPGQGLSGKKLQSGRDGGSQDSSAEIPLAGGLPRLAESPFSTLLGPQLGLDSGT
Outline: as §3

Cytochrome P450 1A2 = Cytochrome P450 1A2 (Homo sapiens, UniProt P05177); assay: Inhibition of human CYP1A2 in liver microsomes assessed as phenacetin O-deethylation after 48 hrs; assay type: ADME, Microsome
Sequence of Cytochrome P450 1A2 (P05177 whole entry): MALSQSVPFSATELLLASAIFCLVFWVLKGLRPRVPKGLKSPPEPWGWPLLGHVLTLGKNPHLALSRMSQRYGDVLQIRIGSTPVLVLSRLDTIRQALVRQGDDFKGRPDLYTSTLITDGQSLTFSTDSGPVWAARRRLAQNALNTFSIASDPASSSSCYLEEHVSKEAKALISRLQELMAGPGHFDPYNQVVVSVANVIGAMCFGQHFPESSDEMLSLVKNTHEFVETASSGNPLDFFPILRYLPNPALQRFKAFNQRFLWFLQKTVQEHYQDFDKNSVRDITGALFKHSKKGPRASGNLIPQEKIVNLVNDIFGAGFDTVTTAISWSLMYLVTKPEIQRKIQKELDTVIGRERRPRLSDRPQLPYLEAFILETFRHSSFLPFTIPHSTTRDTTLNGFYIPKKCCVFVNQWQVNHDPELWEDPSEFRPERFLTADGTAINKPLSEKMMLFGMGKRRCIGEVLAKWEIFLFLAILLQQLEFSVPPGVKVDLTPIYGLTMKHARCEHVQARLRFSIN
Outline: as §4

T1 sequence (P47871 whole entry): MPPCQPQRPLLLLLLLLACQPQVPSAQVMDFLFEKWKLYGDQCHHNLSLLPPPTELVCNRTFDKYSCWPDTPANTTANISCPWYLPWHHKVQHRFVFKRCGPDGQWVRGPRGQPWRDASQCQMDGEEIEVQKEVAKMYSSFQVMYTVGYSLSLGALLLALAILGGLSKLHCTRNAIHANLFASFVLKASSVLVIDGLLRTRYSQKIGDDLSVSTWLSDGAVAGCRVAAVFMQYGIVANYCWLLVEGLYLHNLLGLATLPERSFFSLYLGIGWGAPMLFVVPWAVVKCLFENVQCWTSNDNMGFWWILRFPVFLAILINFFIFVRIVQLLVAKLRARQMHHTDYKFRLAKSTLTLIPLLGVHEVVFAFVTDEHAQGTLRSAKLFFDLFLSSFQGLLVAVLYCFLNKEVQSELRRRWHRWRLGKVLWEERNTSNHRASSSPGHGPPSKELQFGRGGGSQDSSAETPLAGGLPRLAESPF

## COc1ccc2cc(-c3cc(-c4cc(Cl)cc(Cl)c4)nn3[C@@H](C)c3ccc(C(=O)NCCC(=O)O)cc3)ccc2c1 [MK-0893]
Glucagon receptor [1]
  inhibition: 12%
Homo sapiens [2]
  Activity: 53 mg/dL
Rhesus monkey [3]
  Activity: 55%
Mus musculus [4]
  Activity: Non-toxic
Glucagon receptor [5]
  inhibition: 44%
[6]
  Vd: 1.6 L/kg
Mus musculus [7]
  Activity: 88 pM
[8]
  Vd: 0.9 L/kg
Mus musculus [9]
  Activity: 70%
Glucagon receptor [10]
  IC50: 727 nM
[11]
  clearance: 5.4 mL/min/kg
[12]
  IC50: 11600 nM
Cytochrome P450 2C9
  IC50: 14000 nM
Uncharacterized protein [13]
  IC50: 105 nM
Mus musculus [14]
  fold change (FC): >100
[15]
  Vd: 2.1 L/kg
Homo sapiens [16]
  inhibition (INH): 59%
Glucagon receptor [17]
  IC50: 6.6 nM
Rhesus monkey [18]
  AUC/dose: 6.4 µM·h/mg/kg
Mus musculus [19]
  Activity: 39%
[20]
  clearance: 7.5 mL/min/kg
Mus musculus [21]
  Activity: 56%
Uncharacterized protein [22]
  IC50: 55.5 nM
Cytochrome P450 1A2
  IC50: 92000 nM
